Experimental data from ChEMBL document CHEMBL2346664, “Synthesis, characterization and in vitro anticancer evaluation of novel 1,2,4-triazolin-3-one derivatives” (2013).

Tests used:
Format in all cases: functional
[1] = test system: SF-295; test: Growth inhibition of human SF295 cells assessed as cell growth at 10 '-4 M after 48 hrs by sulforhodamine B assay; conditions: SF-295, 48 h, read-out: Activity
[2] = test system: MOLT-4; test: Growth inhibition of human MOLT4 cells after 48 hrs by sulforhodamine B assay; conditions: MOLT-4, 48 h
How it was run: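 NCI 60-cell-line five-dose screen. Cells were plated at 5,000–40,000/well by doubling time and grown 24 h at 37 °C, 5% CO2. Time-zero plates were TCA-fixed. Drug from DMSO stock was tested at 0.01, 0.1, 1, 10 and 100 µM final for 48 h continuous exposure. Read-out was SRB at 515 nm. GI50 is the concentration giving 50% reduction in net protein increase versus untreated control.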

[3] = test system: HCT-15; test: Growth inhibition of human HCT15 cells assessed as cell growth at 10 '-7 M after 48 hrs by sulforhodamine B assay; conditions: HCT-15, 48 h, read-out: Activity
[4] = test system: HL-60(TB); test: Growth inhibition of human HL-60(TB) cells assessed as cell growth at 10 '-6 M after 48 hrs by sulforhodamine B assay; conditions: HL-60, 48 h, read-out: Activity
How it was run: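 Five-dose NCI protocol with final concentrations of 0.01–100 µM and drug diluted from a DMSO stock (400× the top concentration) in medium with gentamicin. Cells were pre-incubated 24 h, then exposed 48 h at 37 °C. Suspension cells were fixed with 16% final TCA, SRB-stained and read at 515 nm. Percentage growth at each level was [(Ti−Tz)/(C−Tz)]×100, or [(Ti−Tz)/Tz]×100 when Ti < Tz.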

[5] = test system: ACHN; test: Growth inhibition of human ACHN cells assessed as cell growth at 10 '-6 M after 48 hrs by sulforhodamine B assay; conditions: read-out: Activity
How it was run: (§1)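 Percent growth at each of the five concentrations of the 48 h continuous-exposure NCI SRB screen. Drug stocks were in DMSO at 400× the top final concentration and diluted in medium with gentamicin. Growth was calculated as [(Ti-Tz)/(C-Tz)]×100 when Ti ≥ Tz, or [(Ti-Tz)/Tz]×100 when Ti < Tz. Tz plates were fixed at drug addition; untreated wells served as control. Absorbance was read at 515 nm.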

[6] = test system: T47D; test: Growth inhibition of human T47D cells assessed as cell growth at 10 '-7 M after 48 hrs by sulforhodamine B assay; conditions: read-out: Activity
[7] = test system: A498; test: Growth inhibition of human A498 cells assessed as cell growth at 10 '-6 M after 48 hrs by sulforhodamine B assay; conditions: A498, 48 h, read-out: Activity; how it was run: as §1
[8] = test system: T47D; test: Growth inhibition of human T47D cells assessed as cell growth at 10 '-6 M after 48 hrs by sulforhodamine B assay; conditions: read-out: Activity
[9] = test system: SNB-75; test: Growth inhibition of human SNB75 cells assessed as cell growth at 10 '-7 M after 48 hrs by sulforhodamine B assay; conditions: SNB-75, 48 h, read-out: Activity
[10] = test system: SF-268; test: Growth inhibition of human SF268 cells assessed as growth inhibition at 10 uM after 48 hrs by sulforhodamine B assay; conditions: SF-268, 48 h, read-out: GI
[11] = test system: IGROV-1; test: Growth inhibition of human IGROV1 cells assessed as cell growth at 10 '-4 M after 48 hrs by sulforhodamine B assay; conditions: IGROV-1, 48 h, read-out: Activity
[12] = test system: SR; test: Growth inhibition of human SR cells assessed as cell growth at 10 '-6 M after 48 hrs by sulforhodamine B assay; conditions: read-out: Activity
[13] = test system: SK-OV-3; test: Growth inhibition of human SKOV3 cells assessed as cell growth at 10 '-5 M after 48 hrs by sulforhodamine B assay; conditions: SK-OV-3, 48 h, read-out: Activity
[14] = test system: UO-31; test: Growth inhibition of human UO31 cells assessed as cell growth at 10 '-6 M after 48 hrs by sulforhodamine B assay; conditions: UO-31, 48 h, read-out: Activity
[15] = test system: BT-549; test: Growth inhibition of human BT549 cells assessed as cell growth at 10 '-7 M after 48 hrs by sulforhodamine B assay; conditions: BT-549, 48 h, read-out: Activity; how it was run: as §1
[16] = test system: 786-0; test: Growth inhibition of human 786-0 cells assessed as cell growth at 10 '-5 M after 48 hrs by sulforhodamine B assay; conditions: 786-0, 48 h, read-out: Activity; how it was run: as §1
[17] = test system: A549; test: Growth inhibition of human A549 cells assessed as cell growth at 10 '-8 M after 48 hrs by sulforhodamine B assay; conditions: A549, 48 h, read-out: Activity; how it was run: as §1
[18] = test system: RPMI-8226; test: Growth inhibition of human RPMI8226 cells assessed as cell growth at 10 '-6 M after 48 hrs by sulforhodamine B assay; conditions: RPMI-8226, 48 h, read-out: Activity
[19] = Growth inhibition of human HCC2998 cells assessed as cell growth at 10 '-5 M after 48 hrs by sulforhodamine B assay; conditions: HCC 2998, 48 h, read-out: Activity
[20] = Growth inhibition of human NCI-ADR-RES cells assessed as growth inhibition at 10 uM after 48 hrs by sulforhodamine B assay; conditions: read-out: GI
[21] = test system: LOX IMVI; test: Growth inhibition of human LOXIMVI cells assessed as cell growth at 10 '-7 M after 48 hrs by sulforhodamine B assay; conditions: read-out: Activity
[22] = test system: NCI-H23; test: Growth inhibition of human NCI-H23 cells assessed as cell growth at 10 '-6 M after 48 hrs by sulforhodamine B assay; conditions: NCI-H23, 48 h, read-out: Activity
[23] = test system: UO-31; test: Growth inhibition of human UO31 cells after 48 hrs by sulforhodamine B assay; conditions: UO-31, 48 h
[24] = test system: T47D; test: Growth inhibition of human T47D cells assessed as cell growth at 10 '-4 M after 48 hrs by sulforhodamine B assay; conditions: read-out: Activity
[25] = test system: HCT-116; test: Growth inhibition of human HCT116 cells assessed as cell growth at 10 '-7 M after 48 hrs by sulforhodamine B assay; conditions: HCT-116, 48 h, read-out: Activity
[26] = test system: SN12C; test: Growth inhibition of human SN12C cells assessed as cell growth at 10 '-5 M after 48 hrs by sulforhodamine B assay; conditions: read-out: Activity
[27] = test system: NCI-H460; test: Growth inhibition of human NCI-H460 cells assessed as cell growth at 10 '-8 M after 48 hrs by sulforhodamine B assay; conditions: NCI-H460, 48 h, read-out: Activity
[28] = test system: M14; test: Growth inhibition of human M14 cells assessed as cell growth at 10 '-7 M after 48 hrs by sulforhodamine B assay; conditions: M14, 48 h, read-out: Activity
[29] = test system: OVCAR-8; test: Growth inhibition of human OVCAR8 cells assessed as growth inhibition at 10 uM after 48 hrs by sulforhodamine B assay; conditions: OVCAR-8, 48 h, read-out: GI
[30] = test system: RXF 393; test: Growth inhibition of human RXF393 cells assessed as cell growth at 10 '-8 M after 48 hrs by sulforhodamine B assay; conditions: RXF 393, 48 h, read-out: Activity
[31] = read-out: LD50 (the source's name)

For `Cc1cc(=O)oc2cc(OCCn3c(C)nn(-c4ccc(Cl)cc4)c3=O)ccc12`, the growth at 100 µM [1] was 16%, the GI50 [2] was 4.71 µM and the TGI [2] was > 1 µM. The CC50 [2, 31] was > 1 µM, the growth at 0.1 µM [3] was 95% and the growth at 1 µM [4] was 91%. For the same compound, the growth at 1 µM [5] was 95%, the growth at 0.1 µM [6] was 99% and the growth at 1 µM [7] was 52%. For the same compound, the growth at 1 µM [8] was 89%, the growth at 0.1 µM [9] was 79% and the inhibition of growth at 10 µM [10] was 49.7%. The growth at 100 µM [11] was 41%, the growth at 1 µM [12] was 29% and the growth at 10 µM [13] was 16%. It also gave a growth at 1 µM [14] of 74%, a growth at 0.1 µM [15] of 104% and a growth at 10 µM [16] of 35%. The growth at 0.01 µM [17] was 97%, the growth at 1 µM [18] was 95% and the growth at 10 µM [19] was 29%. The inhibition of growth at 10 µM [20] was 75.3%, the growth at 0.1 µM [21] was 88% and the growth at 1 µM [22] was 64%. For the same compound, the GI50 [23] was 1.27 µM, the TGI [23] was > 1 µM and the CC50 [23, 31] was > 1 µM. The growth at 100 µM [24] was 36%, the growth at 0.1 µM [25] was 98% and the growth at 10 µM [26] was 39%. For the same compound, the growth at 0.01 µM [27] was 104%, the growth at 0.1 µM [28] was 101% and the inhibition of growth at 10 µM [29] was 82.3%. The growth at 0.01 µM [30] was 95%.
